Test system: MS2 coat protein
Assay: apparent Kd, MS2 coat protein; higher = weaker binding; RNA-MaP array; FMN 200 µM where present
Summary of the method: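 SNAP-549-labelled MS2 coat protein, doubled from 0.7 or 1.5 nM to 3 µM, was titrated over designs transcribed by stalled E. coli RNA polymerase on Illumina sequencing-chip clusters. Titrations were run without and then with constant ligand in 100 mM Tris-HCl pH 7.5, 80 mM KCl, 4 mM MgCl2, BSA, DTT, yeast tRNA and Tween-20. The apparent Kd is the median of filtered per-cluster fits to green signal normalised to red-channel RNA signal and control-cluster median Fmax.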

[1] = designed as: OFF switch for flavin mononucleotide, no ligand
[2] = ligand present: flavin mononucleotide, designed as: OFF switch for flavin mononucleotide
[3] = designed as: ON switch for flavin mononucleotide, no ligand
[4] = ligand present: flavin mononucleotide, designed as: ON switch for flavin mononucleotide

| Sequence | apparent Kd [1] [nM] | apparent Kd [2] [nM] | apparent Kd [3] [nM] | apparent Kd [4] [nM] |
| --- | --- | --- | --- | --- |
| UCGAGGUCAGGAUAUACAUGAGGAUCACCCAUGUGGAAGUAAGGUAGGAGAAGAGUAGGUAGAAGGGACGAGAG | 42.6 | 35.7 |  |  |
| AACGGAAUGUAGAAGGGUGACAUGAGGAUCACCCAUGUUCACAUGCGUAUUAAAGUAUGUGAUCCACAGGAUAUACUGUCCGUG |  |  | 957 | 92.8 |
| UGGUACUAGGGAGGAUAUGGGAAGAUACAUGAGGAUCACCCAUGUUUAAGAAUGCCGAGAGGCAACUAGAAGGACCUAGUACCU |  |  | 896 | 63.6 |
| GGAUAGGACAGAGGAUAUACCGAUAGGAUCUACUAUCGAAUAAUCCUCACAUGAGGAUCACCCAUGUAGAAGGCUGUCCUAUCG | 21.3 | 143 |  |  |
| AAAGACAUGAGGAUCACCCAUGUCGGUAUAACUUAAGCGUCACAGGAUAUGUUACGAAAUUAUGGACAGAAGGGUGAGCUGUGG |  |  | 23.8 | 9.02 |
| CGAUAGGACAGAGGAUAUACGUGCUAGAGAUACUAGCAAAAUUUCCUCACAUGAGGAUCACCCAUGUAGAAGGCUGUCCUAUCG | 15.6 | 439 |  |  |
| AUCAGCUCGUCAGGAUAUACGUCACUGCGUCAUCAGUGUGGUAAGAUCACAUGAGGAUCACCCAUGUAGAAGGGACGAGCUGAU | 15.5 | 234 |  |  |
| AGUGUGUUAGGAUAUCGCAUAUGCUGGAGGAGGUGGAGUUACGAGAAGGAACAUGAGGAUCACCCAUGUAGGAC | 28.2 | 26.5 |  |  |
| UCUUAGUCAGGAUAUACAUGAGGAUCACCCAUGUAAAAUUUUAAUUUAAUUUUAAGGUGUAGAAGGGACCAUUU | 30.6 | 26.2 |  |  |
| GGACGUCACAUCUACAUGAGGAUCACCCAUGUCAAAAGACAUGAGGAUAUGCUUCCUAAUUGGAAGCAGAAGGCAUGGACGUCC |  |  | 1210 | 67.5 |
| AGUGUCAUCGAGAAGGCCUCAACAUGAGGAUCACCCAUGUUGCAAAAUGGGAGGAUAUCGCGCGUUCAAAAACGUUUCGUAGCA |  |  | 42.3 | 17.6 |
| AUGGAUAUCACAGGAUAUGAUAUGGAUACCAUAUCAGAAGGGUGAUCCAUCCUCUGUAAAUACAUGAGGAUCACCCAUGUGUCC |  |  | 15.6 | 15.6 |
| UCAUUUAUUACAGGAUAUAUUAGUAUACAGUUGUUUGGUUAUUACAUAUUAAUAGAAGGGUAGAACAUGAGGAUCACCCAUGUA |  |  | 234 | 119 |
| GGUGCGUUUGUGAGGAUAUGCUGGUCCUUGGAUCAGCAGAAGGCACAUGAGGAUCACCCAUGUGGUGUCGUUCC | 181 | 143 |  |  |
| UUGUGUGUAGAGGAUAUCUGCGCGCGCGCGCGCGGAGAAGGCUGUACAUGAGGAUCACCCAUGUUGUGUGUGUG | 71.8 | 29.9 |  |  |
| CCUCAUAUUUAGGAUAUGAUUGGUAAUUAUUAGUUAGAAGGAGGUACAUGAGGAUCACCCAUGUAAUAUUUAAA | 21.5 | 21.2 |  |  |
| GCCAUCGCGUGAGGAUAUGCUCCGGUUUCCGGAGCAGAAGGCAUGUCAUAAGACAUGAGGAUCACCCAUGUAGUUAAGAUGGCA |  |  | 238 | 9.79 |
| UGCUGUGGCAGAGGAUAUACUCUAAUAAUCCAUUGCAAAUAGCGAUGGACAUGAGGAUCACCCAUGUAGAAGGCUGUCACAGCA | 63.7 | 137 |  |  |
| AUCAGCACGUGAGGAUAUGCGUCACUGCGUCAGCAGUGUGGUAAGAUCACAUGAGGAUCACCCAUGUAGAAGGCACGAGCUGAU | 34 | 460 |  |  |
| UCGUGGUUAGGAUAUACAUGAGGAUCACCCAUGUGUGGCAGGGAGCGCCGACGGGCUUGUAGAAGGGAUGCGCA | 40.4 | 39.6 |  |  |
| AGUCUGCGAGGAUAUACAUGAGGAUCACCCAUGUGCGAAGAACUAGUGAGGUCGAUUGGUAGAAGGCGCGGACA | 297 | 30.3 |  |  |
| GUACUGUAGUGAGGAUAUACGAGAACGAUAGUUCGGCGAUCCAAUUAUACAUGAGGAUCACCCAUGUAGAAGGCACUUCAGUAC | 10.8 | 30.6 |  |  |
| GAUCUCGUAGUGAGGAUAUUGCUCAUAGACAAUAGUAAGAAGGCACAUGAGGAUCACCCAUGUCGAGUGAGGUU | 69.9 | 143 |  |  |
| CCCGGGCCUGUGAGGAUAUCGGGCCCGAAAGGGUUUGAGAAGGCACAUGAGGAUCACCCAUGUAAGGGUUUGGG | 33.8 | 24.7 |  |  |
| AGAUAAGUCACAGGAUAUUCCUACAUUAAUAUGGAAGAAGGGUGAGCAUGAUUCGAUACAUGAGGAUCACCCAUGUAUCCGCGA |  |  | 78.4 | 19.7 |
| UUAUUUUUACAGAAGGUUUAAUAAUAUAUAUGAGAAGGAUAUGUAACAUGAGGAUCACCCAUGUUUCAUCUAUAUGAGGAUCAU | 6.69 | 6.32 |  |  |
| GUGGUCAGACAUGAGGAUCACCCAUGUGGAAUAAAUAACAGACAGGAUAUCUAAUAUAGGAUAUAGGAGAAGGGUCGAUUGGUG |  |  | 89 | 85.3 |
| UGUCUAUAUGAAGGAUAUCUAAGCAUAAACCGUAGAGAAGGUCAAUAGUACAUGAGGAUCACCCAUGUUGGGAUUGAUGGGUUU | 25.3 | 38.6 |  |  |

| Sequence | apparent Kd [1] [nM] | apparent Kd [2] [nM] | apparent Kd [3] [nM] | apparent Kd [4] [nM] |
| --- | --- | --- | --- | --- |
| AGGUCAACCACAGGAUAUGGCUAGCAUAGCUAGCCAGAAGGGUGGUCGUUGCCAUGUACAUACAUGAGGAUCACCCAUGUAUCC |  |  | 179 | 54.7 |
| UGUUGUAUUACAGGAUAUCUAGUAUUAUUAUUUAGAGAAGGGUAUUCACAUGAGGAUCACCCAUGUAUAUACGAGGAAGUUGUG |  |  | 38.2 | 40.1 |
| CUUAUGUCAGGAUAUCAGUAGUAAAAAAAAAAAAUUACUACUGAGAAGGGACAUGAGGAUCACCCAUGUCCAUU | 30.9 | 31.2 |  |  |
| UGCCUGAGUCGAGGAUAUUAUGGAUCCUCUAAUACAUGAGGAUCACCCAUGUAAUUAAUUAUACAUGAGAAGGUGACUCAGGCU |  |  | 529 | 488 |
| CGCACUGAUAGAGGAUAUGUUUUACAUGAGGAUCACCCAUGUGUACAAGGAUCAAUAUAUUAGUAACAGAAGGCUAUUAGUGCG | 24.7 | 21.5 |  |  |
| UUUGGGCCUGUGAGGAUAUGCCCGGGUAAAUUUGGGCAGAAGGCACAUGAGGAUCACCCAUGUAAGGGCCCGGG | 31.5 | 21.4 |  |  |
| CGGCGCUGUUGAGAGGAUAUGCGGUGAUGGACAUGAGGAUCACCCAUGUUAGCGAUAGCAUUACGGUAGAAGGCUCUACAGCUGC |  |  | 17.9 | 14.1 |
| ACAGCGUGAGGAUAUACAUGAGGAUCACCCAUGUAUGGCAGGUUAUCCUGUCGUAAGUGUAGAAGGCACGCUGU | 20.4 | 58.5 |  |  |
| AAGAGAGCAGGAUAUCGGUUUUGCGACAUGAGGAUCACCCAUGUGAGCCGAGUCCAACGCCGAGAAGGGCUAAAAU | 62.5 | 336 |  |  |
| GUAGUGUAUGUAGGAUAUGUGAAGGAAACAUUUACAGAAGGACAUGAGGAUCACCCAUGUAUUACAGUCAGCAAUCUGACUGUU | 23.6 | 41.2 |  |  |
| AUAAUGAGAGGAUAUACAUGAGGAUCACCCAUGUUAUUAACACGGCGAGCUCCAAUACGUAGAAGGCUCAUUUA | 123 | 26.5 |  |  |
| AAGACUAGAGGAUAUACAUGAGGAUCACCCAUGUAACUGUCAGGUGACUGACGGAGAUGUAGAAGGCUAGUCAA | 19.6 | 43.2 |  |  |
| GGUUGACAAAGUCAACCAAUUCGAACAUGAGGAUCACCCAUGUAGGAUAUGCUACUCAAAGAGUAGCAGAAGGACAUGUGCCUU | 34.3 | 188 |  |  |
| CUCGUGUUAGGAUAUCGUGGCUGGGCUGGGACGUCCGAUCGCGAGAAGGGACAUGAGGAUCACCCAUGUAAAAC | 36.7 | 86 |  |  |
| CAGUACUGAGGAUAUACAUGAGGAUCACCCAUGUGCUCGAAGUAGGAUACUACUAUUAGUAGAAGGCAGUACUG | 16.1 | 76.8 |  |  |
| GGUGUCAUCGAGAAGGCCUCAACAUGAGGAUCACCCAUGUUGUAAUAUGGGAGGAUAUCGAUGAUACAGCUACGUUUCGUAGCU |  |  | 20.2 | 5.86 |
| UAAAUUUUAUGAUAUUAUGACAUUAGAAGGCUGUACAUGUUGAUACAUGAGGAUCACCCAUGUAUAGAGGAUAUAGACAAUUUU | 31 | 65.1 |  |  |
| UUUUUGUGAGGAUAUCAGUAGUAAAUAAAUAAAAUAACUACUGAGAAGGCACAUGAGGAUCACCCAUGUUCUUU | 18.9 | 49.6 |  |  |
| AUUAUUUAUAGUUAUUGGUAAUUGACAGAAGGUGAAAGUGUCACAUGAGGAUCACCCAUGUUCUUCAAGGAUAUGUUGGUUUAC |  |  | 37.6 | 8.4 |
| AGACCGCUACGCCGGUUUGACGCACAGGAUAUGCGGUUACAUGAGGAUCACCCAUGUGGCCAUGAGUAGAAGGGUGGUUCGUCC |  |  | 49.9 | 39.1 |
| UUUGAAUAGGUAGGAUAUACUUUCAAUUUUCUUUUCCUUACAUGAGGAUCACCCAUGUUUACAUUGUAGAAGGACCUCAUUGAU | 215 | 173 |  |  |
| UCACGGUAUGUAGGAUAUGCAUAGCAUUGCUAUGCAGAAGGACAUGAGGAUCACCCAUGUAUGUAUUCCAUACUAUUCCCGUGU | 6.18 | 6.09 |  |  |
| AUUGUUCGAGAGAAGGGAACAUGAGGAUCACCCAUGUUACCUCACCUGGUGACGGAACUCCAAGUUCAGGAUAUCUCGAGCGAU | 5.63 | 8.59 |  |  |
| UUGCGCUGUCGAGAGGAUAUGCGGUGUUGGACAUGAGGAUCACCCAUGUUAGCGAUUGCUUUACGGUAGAAGGCUCUUCAGCUGC |  |  | 78.8 | 52.9 |
| GUGGAGUACGUAGGAUAUGUAGGAUAUUCCUACAUGAGGAUCACCCAUGUAAGCAUGGAAGAAGGACAGAAGGACGUGCUCCAG |  |  | 231 | 12.1 |
| UCAUACUUUCGAGGAUAUCGGUUAACAUAUUAACGAGAAGGCGAUAUAUUGUUUAAUCUUAUAAACAUGAGGAUCACCCAUGUA |  |  | 33.9 | 25.4 |
| GUGUAGUCAGGAUAUACAUAGGAAGAGAAGAGAAGAGAAGCACAUGAGGAUCACCCAUGUAGAAGGGACAGUGU | 70.9 | 82.9 |  |  |
